The values that follow come from ChEMBL document CHEMBL3112453, “Novel lung adenocarcinoma and nuclear factor-kappa B (NF-κB) inhibitors: synthesis and evaluation of lantadene congeners” (Eur J Med Chem, 2014).

A value given as a limit tells only on which side of the number the result lay.

The nature of data set [1]: Metabolic stability in 80% human plasma assessed as compound remaining at 5 mg/ml measured at 120 mins by HPLC analysis. The class given is ADME, cell-free. The following applies: read-out: Stability. The essentials: (§1)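 Human plasma at 80%, diluted with isotonic phosphate buffer pH 7.4, 37 °C in a water bath. Compound stock is 5 mg/ml in THF, diluted 1:10 into the plasma. Samples were taken at 0, 15, 30, 60 and 120 min, quenched in ACN, centrifuged 5 min, and the supernatant analysed by HPLC for ester remaining.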

Data set [2] is described as follows: Metabolic stability in 80% human plasma assessed as compound remaining at 5 mg/ml measured at 60 mins by HPLC analysis. The class given is ADME, cell-free. To be noted: read-out: Stability. The essentials:
as §1

Data set [3] can be described thus: Metabolic stability in 80% human plasma assessed as compound remaining at 5 mg/ml measured at 15 mins by HPLC analysis. The following applies: read-out: Stability. It is filed as ADME, cell-free. The essentials:
as §1

Data set [4] can be described thus: Metabolic stability in 80% human plasma assessed as compound remaining at 5 mg/ml measured at 30 mins by HPLC analysis. It is filed as ADME, cell-free. To be noted: read-out: Stability. The essentials: as §1
A short description of data set [5]: Chemical stability in simulated gastric fluid assessed as compound remaining at 5 mg/ml at pH 2 measured at 8 hrs by HPLC analysis. It is filed as physicochemical. The following applies: read-out: Stability. The essentials:
(§2)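 Stability in simulated gastric fluid, HCl buffer pH 2, 37 °C in a water bath. Compound stock is 5 mg/ml in THF, diluted 1:10 into buffer. Samples were taken at 0, 2, 5, 8 and 12 h, diluted with ACN and analysed by HPLC. % remaining = peak area at each time / peak area at 0 min × 100.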

The nature of data set [6]: Chemical stability in simulated gastric fluid assessed as compound remaining at 5 mg/ml at pH 2 measured at 12 hrs by HPLC analysis. The following applies: read-out: Stability. The class given is physicochemical. The gist of the method:
as §2

The nature of data set [7]: Chemical stability in simulated gastric fluid assessed as compound remaining at 5 mg/ml at pH 2 measured at 5 hrs by HPLC analysis. The class given is physicochemical. To be noted: read-out: Stability. The essentials: as §2
Data set [8] can be described thus: Chemical stability in simulated gastric fluid assessed as compound remaining at 5 mg/ml at pH 2 measured at 2 hrs by HPLC analysis. The following applies: read-out: Stability. It is filed as physicochemical. The gist of the method:
as §2

Data set [9] concerns A549. Kind of data set: Cytotoxicity against human A549 cells after 48 hrs by MTT assay. It is filed as functional, cell-based. The essentials:
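A549 cells grown in RPMI with 5% FBS and 1% penicillin-streptomycin. Seeded at 4000 cells/well, attached overnight, then exposed to compound at 0.01–100 µmol for 48 h. MTT added for 4 h, formazan dissolved in DMSO, absorbance read at 570 nm. Mean of at least three independent experiments, each in triplicate.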

The target in data set [10] is T1, Inhibitor of nuclear factor kappa-B kinase subunit beta (Homo sapiens, UniProt O14920).
T1 sequence (O14920 whole entry): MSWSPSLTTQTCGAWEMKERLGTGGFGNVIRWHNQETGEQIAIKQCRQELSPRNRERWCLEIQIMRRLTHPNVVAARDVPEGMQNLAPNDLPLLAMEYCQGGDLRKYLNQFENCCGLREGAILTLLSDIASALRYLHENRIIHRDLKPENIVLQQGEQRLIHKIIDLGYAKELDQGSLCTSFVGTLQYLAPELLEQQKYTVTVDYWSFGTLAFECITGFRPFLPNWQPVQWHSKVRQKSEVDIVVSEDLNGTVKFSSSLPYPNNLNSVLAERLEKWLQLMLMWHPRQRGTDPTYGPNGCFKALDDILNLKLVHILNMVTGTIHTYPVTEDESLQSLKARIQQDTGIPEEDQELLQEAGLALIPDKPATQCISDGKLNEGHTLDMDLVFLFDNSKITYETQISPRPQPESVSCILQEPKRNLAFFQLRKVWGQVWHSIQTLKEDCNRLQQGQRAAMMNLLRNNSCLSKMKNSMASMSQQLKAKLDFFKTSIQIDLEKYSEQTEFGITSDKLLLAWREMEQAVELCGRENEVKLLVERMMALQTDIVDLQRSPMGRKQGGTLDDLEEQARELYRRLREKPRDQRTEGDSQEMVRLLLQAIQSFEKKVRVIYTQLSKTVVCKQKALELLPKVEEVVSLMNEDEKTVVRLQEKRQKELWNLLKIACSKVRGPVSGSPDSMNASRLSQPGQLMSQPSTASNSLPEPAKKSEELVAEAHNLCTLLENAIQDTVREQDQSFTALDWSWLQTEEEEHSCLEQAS
Description: Inhibition of FLAG-tagged human recombinant IKKbeta phosphorylation expressed in baculovirus infected insect Sf9 cells after 1 hr by luminescence assay. The essentials:
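Kinase reaction ran 1 h at room temperature with bacterially expressed GST-IkBα substrate and 500 nmol ATP, in 25 mmol/l HEPES pH 7.5, 10 mmol/l Mg acetate, 1 mmol DTT, 0.01% BSA and 0.01% Tween20. Stopped with equal volume Kinase-Glo, 10 min RT, then luminescence of remaining ATP read.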

Data set [11] can be described thus: Inhibition of TNF-alpha-induced NF-kappaB (unknown origin) activation transfected in human A549 cells after 7 hrs by bright-glo luciferase reporter gene assay. It is filed as cell-based. The essentials:
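A549 cells co-transfected with pNF-κB-Luc and pSV-β-galactosidase (internal control) using lipofectamine. Medium changed at 6 h, cells cultured a further 6 h, then given TNF-α 15 ng/ml and compound together for 7 h. Read-out is Bright-Glo luciferase, corrected for background and viability and expressed relative to TNF-α-only cells. IC50 from a variable-slope sigmoidal fit.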
In general terms: Reporter assays use an easily measured gene product as a stand-in for the process of interest.

The test system of data set [12] is A549. Description: Cytotoxicity against human A549 cells transfected with NF-kappaB assessed as reduction of cell viability relative to control. On the set-up: concentration or dose not given beside the values. It is filed as cell-based.

For the compound `CC(C)=CC(=O)O[C@@H]1CC(C)(C)C[C@H]2C3=CC[C@@H]4[C@@]5(C)CC[C@H](OC(=O)/C=C/c6ccccc6)C(C)(C)[C@@H]5CC[C@@]4(C)[C@]3(C)CC[C@@]12C(=O)O`, the remaining at 2 h, 5 mg/ml in data set [1] was 39.2%; in [8], 97.2%. For the same compound, in data set [2], the remaining at 1 h, 5 mg/ml is 48.1%. In data set [3], the remaining at 0.25 h, 5 mg/ml came out at 74.7%. In data set [4], the remaining at 0.5 h, 5 mg/ml amounted to 55.5%. The remaining at 8 h, 5 mg/ml in data set [5] is 87.6%. In data set [6], the remaining at 12 h, 5 mg/ml is 81%. The remaining at 5 h, 5 mg/ml in data set [7] is 92.5%. In addition, the IC50 was 0.08 µmol in the data set with A549 [9], 0.94 µmol in data set [10] and 0.42 µmol in data set [11]. Also, in the data set on A549 [12], the Activity is on record as less than 5%.

With `C/C=C(\C)C(=O)O[C@@H]1CC(C)(C)C[C@H]2C3=CC[C@@H]4[C@@]5(C)CC[C@H](OC(=O)/C=C/c6ccccc6)C(C)(C)[C@@H]5CC[C@@]4(C)[C@]3(C)CC[C@@]12C(=O)O`, the figures for the remaining at 2 h, 5 mg/ml in data set [1] and in data set [8] were 36.8% and 96.4%, respectively. Also, the remaining at 1 h, 5 mg/ml in data set [2] is 46.8%. Also, in data set [3], the remaining at 0.25 h, 5 mg/ml came out at 74.2%. Further, the remaining at 0.5 h, 5 mg/ml in data set [4] is 54.7%. In addition, in data set [5], the remaining at 8 h, 5 mg/ml is 84.7%. In addition, the remaining at 12 h, 5 mg/ml in [6] is 76.6%. In addition, the remaining at 5 h, 5 mg/ml in [7] was 90.7%. The IC50 with A549 [9] was determined as 0.12 µmol; in data set [10], 1.2 µmol; in data set [11] it was 0.56 µmol. In the data set on A549 [12], the Activity is less than 5%.

`C/C=C(/C)C(=O)O[C@@H]1CC(C)(C)C[C@H]2C3=CC[C@@H]4[C@@]5(C)CC[C@H](O)C(C)(C)[C@@H]5CC[C@@]4(C)[C@]3(C)CC[C@@]12C(=O)O` [Reduced Lantadene A]: the IC50 was found to be 0.79 µmol with A549 [9], 2.62 µmol in data set [10] and 0.98 µmol in [11]. In the data set on A549 [12], the Activity is less than 5%.

`CC(C)=CC(=O)O[C@@H]1CC(C)(C)C[C@H]2C3=CC[C@@H]4[C@@]5(C)CC[C@H](O)C(C)(C)[C@@H]5CC[C@@]4(C)[C@]3(C)CC[C@@]12C(=O)O` [Reduced Lantadene B]: the IC50 was 0.43 µmol with A549 [9], 4.24 µmol in data set [10] and 1.02 µmol in [11]. Moreover, the Activity in the data set on A549 [12] is on record as less than 5%.
